# Measured values reported in article PMC12489099 (Nature Communications, 2025).
# How the values were obtained:
# Format in all cases: biochemical
# [1] = molecular target: Wt-Tau441 (Homo sapiens, UniProt P10636); assay: ThT fluorescence assay of Wt-Tau fibrillization
# How it was run: (§1)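 Lyophilized full-length Tau441 (wild-type or ΔK280) was diluted to 40 µM stock in 25 mM NaPi, 25 mM NaCl, 2.5 mM EDTA, pH 6.8, and used at 10 µM final with 25 µM ThT. Aggregation was started with 0.0625 µM heparin. Water-dissolved test compound was added at 50, 10 or 1 µM. Fluorescence was followed over time. Curves were fitted to a Boltzmann sigmoid and scaled to maximal control fluorescence; Wt-Tau relative F was taken at 30 h.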
# [2] = molecular target: Tau441-ΔK280 (Homo sapiens, UniProt P10636, DEL597-597); assay: ThT fluorescence assay of Tau-ΔK280 fibrillization; details: both 5/1 and 1/1 ratios
# How it was run: as §1
# [3] = molecular target: Aβ1-42 (Homo sapiens, UniProt P05067); assay: ThT fluorescence assay of Aβ1-42 fibrillization; details: compound/Aβ1-42 ratio 1/1
# Sequence of Aβ1-42 (P05067 672-713): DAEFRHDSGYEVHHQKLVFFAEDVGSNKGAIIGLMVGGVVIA
decrease of F versus Wt-Tau control ([1]; compound/Wt-Tau ratio 0.1/1) [%],"t1/2, change versus Wt-Tau control ([1]; compound/Wt-Tau ratio 1/1, N.A. = no aggregation)","inhibition of the aggregation of Wt-Tau (in words) ([1]; compound/Wt-Tau ratio 5/1, ThT)",inhibition of the aggregation of Tau-ΔK280 (in words) [2],"F, change versus Aβ1-42 control [3] [%]",SMILES
50,+55%,complete inhibition,complete inhibition,–,"CN(C)c1ccc2nc3ccc(=[N+](C)C)cc-3sc2c1 [MB, methylthioninium chloride]"
–,–,–,–,-78,Oc1ccc(/C=C/c2cc(O)cc(O)c2)cc1 [Resveratrol]
